# Laboratory results as given in ChEMBL document CHEMBL1121690, “Inhibition of cholesterol side-chain cleavage. 3. 22-azacholesterol analogues bearing aryl-substituted side chains” (J Med Chem, 1981).
# Key:
# Conditions in all cases: cattle
# [1] = target: T1, cholesterol side-chain cleavage cytochrome P450 (mitochondrial) (Bos taurus, UniProt P00189); experiment: Percent inhibition of cholesterol side-chain cleavage cytochrome P450 at 0.1 uM in bovine adrenocortical mitochondrial acetone powder preparations
# T1 sequence (P00189 whole entry): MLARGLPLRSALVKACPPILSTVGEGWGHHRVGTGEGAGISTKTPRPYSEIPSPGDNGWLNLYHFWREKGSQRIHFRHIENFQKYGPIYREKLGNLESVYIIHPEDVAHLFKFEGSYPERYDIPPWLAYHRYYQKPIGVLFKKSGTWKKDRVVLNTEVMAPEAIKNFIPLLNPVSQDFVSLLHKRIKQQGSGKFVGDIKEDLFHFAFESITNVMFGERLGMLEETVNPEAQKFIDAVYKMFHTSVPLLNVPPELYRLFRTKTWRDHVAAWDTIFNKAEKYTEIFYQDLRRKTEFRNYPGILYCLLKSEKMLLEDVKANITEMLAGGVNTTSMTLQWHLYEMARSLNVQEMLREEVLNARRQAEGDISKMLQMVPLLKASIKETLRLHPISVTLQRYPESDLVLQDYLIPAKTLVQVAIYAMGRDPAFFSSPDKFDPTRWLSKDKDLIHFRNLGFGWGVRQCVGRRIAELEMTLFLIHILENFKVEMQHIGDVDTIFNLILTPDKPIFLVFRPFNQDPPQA
# Summary of the method: (§1)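 Inhibitors were dissolved in DMF and added to the incubation mixture before the substrate, at final concentrations of 100 µM or less. Activity was taken from the change in isotope ratios between zero time and 2 h, read by liquid scintillation counting after the isocaproic acid was driven off by heating under vacuum.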
# [2] = target: T1, cholesterol side-chain cleavage cytochrome P450 (mitochondrial); experiment: Percent inhibition of cholesterol side-chain cleavage cytochrome P450 at 100 uM in bovine adrenocortical mitochondrial acetone powder preparations; summary of the method: as §1
# [3] = target: T1, cholesterol side-chain cleavage cytochrome P450 (mitochondrial); experiment: Percent inhibition of cholesterol side-chain cleavage cytochrome P450 at 10 uM in bovine adrenocortical mitochondrial acetone powder preparations; summary of the method: as §1
# [4] = target: T1, cholesterol side-chain cleavage cytochrome P450 (mitochondrial); experiment: Percent inhibition of cholesterol side-chain cleavage cytochrome P450 at 1 uM in bovine adrenocortical mitochondrial acetone powder preparations; summary of the method: as §1
SMILES,inhibition at 0.1 µM [1],inhibition at 100 µM [2],inhibition at 10 µM [3],inhibition at 1 µM [4]
CC(NC(=O)CCc1ccccc1)C1CCC2C3CC=C4CC(O)CCC4(C)C3CCC12C (centres undefined),19%,,,
CC(NC(=O)Cc1ccc([N+](=O)[O-])cc1)C1CCC2C3CC=C4CC(O)CCC4(C)C3CCC12C (centres undefined),,39%,49%,22%
CC(C(=O)NCc1ccccc1)C1CCC2C3CC=C4CC(O)CCC4(C)C3CCC12C (centres undefined),,45%,31%,
CC(NC(=O)Cc1ccccc1)C1CCC2C3CC=C4CC(O)CCC4(C)C3CCC12C (centres undefined),28%,,44%,
COc1ccc(CCNC(C)C2CCC3C4CC=C5CC(O)CCC5(C)C4CCC23C)cc1 (centres undefined),-6%,,40%,
CC(NCCc1ccc(Cl)cc1)C1CCC2C3CC=C4CC(O)CCC4(C)C3CCC12C (centres undefined),,,,22%
CC(NC(=O)c1ccccc1)C1CCC2C3CC=C4CC(O)CCC4(C)C3CCC12C (centres undefined),9%,84%,84%,53%
COc1ccc(CC(=O)NC(C)C2CCC3C4CC=C5CC(O)CCC5(C)C4CCC23C)cc1 (centres undefined),38%,,,
CC(NC(=O)Cc1ccc(Cl)cc1)C1CCC2C3CC=C4CC(O)CCC4(C)C3CCC12C (centres undefined),25%,,,
CC(NC(=O)Cc1cccc(I)c1)C1CCC2C3CC=C4CC(O)CCC4(C)C3CCC12C (centres undefined),,,73%,18%
